Measured values from ChEMBL document CHEMBL1143328, “Determination of 1-aryl-4-propylpiperazine pKa values: the substituent on aryl modulates basicity” (Bioorg Med Chem, 2009).

Assay: Dissociation constant, pKa by potentiometric titration method
Type: physicochemical
Method in brief: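 Each compound dissolved in ionic-strength-adjusted water (0.15 M), titrated with 0.5 M KOH up to pH 11. Steps capped at 0.2 pH units; each point recorded once drift fell below 0.002 pH/min. Electrode checked in pH 7.00 buffer and calibrated by blank titration daily.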
Compound `CCCN1CCN(c2cccc(O)c2)CC1` has a pKa of 7.82.
For `CCCN1CCN(c2ccccc2C(F)(F)F)CC1`, the pKa was 8.8.
Compound `CCCN1CCN(c2ccc([N+](=O)[O-])cc2)CC1` has a pKa of 7.59.
Work on `CCCN1CCN(c2ccccc2C#N)CC1` yielded a pKa of 7.92.
With `CCCN1CCN(c2cccc(Cl)c2)CC1` the pKa was 7.83.
Compound `CCCN1CCN(c2ccc(O)cc2)CC1` has a pKa of 7.92.
`CCCN1CCN(c2ccccc2Cl)CC1` showed a pKa of 8.07.
Work on `CCCN1CCN(c2cccc(C(N)=O)c2)CC1` yielded a pKa of 7.76.
`CCCN1CCN(c2ccc(C#N)cc2)CC1` showed a pKa of 7.78.
With `CCCN1CCN(c2cccc(C)c2)CC1` the pKa was 7.83.
`CCCN1CCN(c2ccccc2)CC1` gave a pKa of 7.96.
Work on `CCCN1CCN(c2ccccc2[N+](=O)[O-])CC1` yielded a pKa of 7.94.
In the case of `CCCN1CCN(c2ccccc2O)CC1`, the pKa is reported as 8.05.
Compound `CCCN1CCN(c2ccc(C(F)(F)F)cc2)CC1` has a pKa of 7.84.
With `CCCN1CCN(c2ccccc2C(N)=O)CC1` the pKa was 8.14.
Compound `CCCN1CCN(c2ccc(Cl)cc2)CC1` has a pKa of 7.83.
`CCCN1CCN(c2ccc(C)cc2)CC1` showed a pKa of 7.92.
For `CCCN1CCN(c2cccc([N+](=O)[O-])c2)CC1`, the pKa was 7.7.
Work on `CCCN1CCN(c2ccc(C(N)=O)cc2)CC1` yielded a pKa of 7.84.
`CCCN1CCN(c2ccccc2OC)CC1` showed a pKa of 8.29.
For `CCCN1CCN(c2cccc(OC)c2)CC1`, the pKa was 7.86.
Compound `CCCN1CCN(c2cccc(C#N)c2)CC1` has a pKa of 7.67.
Work on `CCCN1CCN(c2cccc(C(F)(F)F)c2)CC1` yielded a pKa of 7.81.
Compound `CCCN1CCN(c2ccc(OC)cc2)CC1` has a pKa of 7.88.
`CCCN1CCN(c2ccccc2C)CC1` gave a pKa of 8.39.
